In ChEMBL document CHEMBL4350963, “Discovery and Lead-Optimization of 4,5-Dihydropyrazoles as Mono-Kinase Selective, Orally Bioavailable and Efficacious Inhibitors of Receptor Interacting Protein 1 (RIP1) Kinase” (J Med Chem, 2019):
In brackets after ≈: the same amount, converted by molar mass. Blank lines part the entries; values can stand above or below the compound they belong to.

How the values were obtained:
[1] = Chromatographic hydrophobicity index, log D of the compound at pH 7.4 by reverse-phase HPLC analysis; format: physicochemical; conditions: buffer
Outline: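 Log D at pH 7.4 was calculated from the retention time on a fast-gradient reverse-phase HPLC run.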

[2] = Solubility of the compound in fasted state simulated intestinal fluid measured after 4 hrs; format: physicochemical
[3] = Cmax in rat at 2 mg/kg, po; format: ADME, organism-based; parameters: dose 2 mg/kg, route oral; conditions: in vivo
Outline: (§1)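 Rat pharmacokinetics: the iv arm was dosed at 1 mg/kg in 5% DMSO/20% Cavitron aqueous solution. The oral arm was dosed at 2 mg/kg in 5% DMSO/6% Cavitron aqueous solution. Bioavailability was calculated non-crossover, from average exposures in separate oral and iv studies.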

[4] = Tmax in rat at 2 mg/kg, po; format: ADME, organism-based; conditions: in vivo
[5] = Volume of distribution at steady state in rat at 1 mg/kg, iv; format: ADME, organism-based; conditions: in vivo, read-out: Vdss
[6] = AUC (0 to infinity) in rat at 1 mg/kg, iv; format: ADME, organism-based; parameters: dose 1 mg/kg, time infinity, route intravenous; conditions: in vivo; outline: as §1
[7] = Oral bioavailability in rat at 2 mg/kg; format: ADME, organism-based; conditions: in vivo
[8] = Volume of distribution at steady state in mouse at 2 mg/kg, iv; format: ADME, organism-based; conditions: in vivo, read-out: Vdss
[9] = AUC (0 to infinity) in mouse at 2 mg/kg, iv; format: ADME, organism-based; parameters: dose 2 mg/kg, time infinity, route intravenous; conditions: in vivo
[10] = Cmax in mouse at 30 mg/kg, po; format: ADME, organism-based; parameters: dose 30 mg/kg, route oral; conditions: in vivo
Outline: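 Mouse pharmacokinetics: the iv arm received 2 mg/kg in 5% DMSO/20% Cavitron aqueous solution. The oral arm received 30 mg/kg as a suspension in 1% aqueous methylcellulose.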

[11] = Tmax in mouse at 30 mg/kg, po; format: ADME, organism-based; conditions: in vivo
[12] = Volume of distribution at steady state in minipig at 1 mg/kg, iv; format: ADME, organism-based, Sus scrofa; conditions: pig, in vivo, read-out: Vdss
[13] = AUC (0 to infinity) in minipig at 1 mg/kg, iv; format: ADME, organism-based, Sus scrofa; parameters: dose 1 mg/kg, route intravenous, time infinity; conditions: pig, in vivo
[14] = Cmax in minipig at 2 mg/kg, po; format: ADME, organism-based, Sus scrofa; parameters: dose 2 mg/kg, route oral; conditions: pig, in vivo
[15] = Tmax in minipig at 2 mg/kg, po; format: ADME, organism-based, Sus scrofa; conditions: pig, in vivo
[16] = Oral bioavailability in minipig at 2 mg/kg; format: ADME, organism-based, Sus scrofa; conditions: pig, in vivo
[17] = Volume of distribution at steady state in monkey at 1 mg/kg, iv; format: ADME, organism-based, Macaca mulatta; conditions: rhesus monkey, in vivo, read-out: Vdss
[18] = AUC (0 to infinity) in monkey at 1 mg/kg, iv; format: ADME, organism-based, Macaca mulatta; parameters: dose 1 mg/kg, time infinity, route intravenous; conditions: rhesus monkey, in vivo
[19] = Cmax in monkey at 2 mg/kg, po; format: ADME, organism-based, Macaca mulatta; parameters: dose 2 mg/kg, route oral; conditions: rhesus monkey, in vivo
[20] = Tmax in monkey at 2 mg/kg, po; format: ADME, organism-based, Macaca mulatta; conditions: rhesus monkey, in vivo
[21] = Oral bioavailability in monkey at 2 mg/kg; format: ADME, organism-based, Macaca mulatta; conditions: rhesus monkey, in vivo
[22] = AUC (0 to infinity) in rat at 2 mg/kg, po; format: ADME, organism-based; parameters: dose 2 mg/kg, route oral, time infinity; conditions: in vivo; outline: as §1
[23] = Solubility of the compound in fasted state simulated intestinal fluid measured after 4 hrs using crystalline sample; format: physicochemical

- chromatographic logD [1]: 3.2
Structure (SMILES): O=C(C1CCN(c2ccncn2)CC1)N1N=CC[C@H]1c1ccccc1

- chromatographic logD [1]: 1.4
Structure (SMILES): CC(C)(CN)C(=O)N1N=CCC1c1ccccc1 (centres undefined)

- solubility at 4 h [2]: 250 µg/mL (≈ 0.666 mM)
- chromatographic logD [1]: 3.6
- Cmax [3]: 1100 ng/mL
- Tmax [4]: 25 min
- Vd [5]: 1.3 L/kg
- AUC(0-inf) [6]: 1300 ng·h/mL
- bioavailability [7]: 130%
- Vd [8]: 1.8 L/kg
- AUC(0-inf) [9]: 1100 ng·h/mL
- Cmax [10]: 5410 ng/mL
- Tmax [11]: 30 min
- Vd [12]: 1.3 L/kg
- AUC(0-inf) [13]: 1300 ng·h/mL
- Cmax [14]: 576 ng/mL
- Tmax [15]: 80 min
- bioavailability [16]: 65%
- Vd [17]: 1.1 L/kg
- AUC(0-inf) [18]: 3100 ng·h/mL
- Cmax [19]: 480 ng/mL
- Tmax [20]: 120 min
- bioavailability [21]: 40%
Structure (SMILES): Cc1nnc(N2CCC(C(=O)N3N=CC[C@H]3c3cc(F)cc(F)c3)CC2)o1

- chromatographic logD [1]: 5.1
Structure (SMILES): O=C(C1CCN(c2ccccn2)CC1)N1N=CC[C@H]1c1ccccc1

- chromatographic logD [1]: 5
Structure (SMILES): CC(C)(C)C(=O)N1CCC1c1ccccc1 (centres undefined)

- chromatographic logD [1]: 3
- Cmax [3]: 345 ng/mL
- Tmax [4]: 5 min
- AUC(0-inf) [22]: 200 ng·h/mL
Structure (SMILES): CC(C)(C)C(=O)N1N=CCC1c1cocn1 (centres undefined)

- chromatographic logD [1]: 3.4
Structure (SMILES): O=C(C1CCN(c2cccnn2)CC1)N1N=CC[C@H]1c1ccccc1

- chromatographic logD [1]: 4.7
Structure (SMILES): O=C(C1CCC1)N1N=CCC1c1ccccc1 (centres undefined)

- chromatographic logD [1]: 2.7
- Vd [5]: 2.1 L/kg
- AUC(0-inf) [6]: 400 ng·h/mL
Structure (SMILES): O=C(c1cnco1)N1CCC(C(=O)N2N=CC[C@H]2c2ccccc2)CC1

- chromatographic logD [1]: 2.5
- solubility thermodynamic at 4 h [23]: 7400 µg/mL (≈ 24.7 mM)
- Cmax [3]: 795 ng/mL
- Tmax [4]: 30 min
- AUC(0-inf) [22]: 1600 ng·h/mL
- Vd [5]: 1.7 L/kg
- AUC(0-inf) [6]: 420 ng·h/mL
Structure (SMILES): CC(=O)N1CCC(C(=O)N2N=CC[C@H]2c2ccccc2)CC1

Structure (SMILES): CC(C)(C)C(=O)N1N=CCC1c1c[nH]cn1 (centres undefined)
- chromatographic logD [1]: 1.7

- chromatographic logD [1]: 3.2
- Vd [5]: 1.6 L/kg
- AUC(0-inf) [6]: 800 ng·h/mL
Structure (SMILES): Cc1nnc(N2CCC(C(=O)N3N=CC[C@H]3c3ccccc3)CC2)o1

- chromatographic logD [1]: 5.1
Structure (SMILES): N#Cc1nccc(N2CCC(C(=O)N3N=CC[C@H]3c3cc(F)cc(F)c3)CC2)n1

- chromatographic logD [1]: 3
Structure (SMILES): O=C(c1cscn1)N1CCC(C(=O)N2N=CC[C@H]2c2ccccc2)CC1

- chromatographic logD [1]: 2.6
Structure (SMILES): O=C(c1cccnc1)N1CCC(C(=O)N2N=CCC2c2ccccc2)CC1 (centres undefined)

- chromatographic logD [1]: 6.3
Structure (SMILES): CC(C)(C)C(=O)N1N=CCC1c1cc(F)cc(F)c1 (centres undefined)

- chromatographic logD [1]: 6.7
Structure (SMILES): CC(C)(C)C(=O)N1N=CCC1C1CCCC1 (centres undefined)

- chromatographic logD [1]: 2.5
Structure (SMILES): CC(=O)N1CCC(C(=O)N2N=CCC2c2ccccc2)CC1 (racemic)

- chromatographic logD [1]: 7.3
Structure (SMILES): CC(C)(C)C(=O)N1N=CCC1C1CCCCC1 (centres undefined)

- chromatographic logD [1]: 6.6
Structure (SMILES): CC(C)(C)C(=O)N1N=CCC1c1ccc(Cl)cc1 (centres undefined)

- chromatographic logD [1]: 4.8
Structure (SMILES): N#Cc1ccc(N2CCC(C(=O)N3N=CC[C@H]3c3cc(F)cc(F)c3)CC2)nn1

- chromatographic logD [1]: 3
Structure (SMILES): O=C(C1CCOC1)N1N=CCC1c1ccccc1 (centres undefined)

- chromatographic logD [1]: 8.3
Structure (SMILES): CC(C)(C)C(=O)n1nccc1-c1ccccc1

- chromatographic logD [1]: 6.6
Structure (SMILES): CC(C)(C)C(=O)N1N=CCC1c1cccc(Cl)c1 (centres undefined)

- chromatographic logD [1]: 6.7
Structure (SMILES): CC(C)(C)C(=O)N1CCCCC1c1ccccc1 (centres undefined)

- chromatographic logD [1]: 4.7
Structure (SMILES): CC(C)(C)C(=O)N1CCOCC1c1ccccc1 (centres undefined)

- chromatographic logD [1]: 5.4
Structure (SMILES): O=C(C1CCCCC1)N1CCC(C(=O)N2N=CCC2c2ccccc2)CC1 (centres undefined)

- chromatographic logD [1]: 1.4
Structure (SMILES): CN1CCC(C2CC=NN2C(=O)C(C)(C)C)CC1 (centres undefined)

- chromatographic logD [1]: 6.4
Structure (SMILES): CC1=NN(C(=O)C(C)(C)C)[C@H](c2ccccc2)C1

- chromatographic logD [1]: 2.7
Structure (SMILES): O=C(c1cccnc1)N1N=CCC1c1ccccc1 (centres undefined)

- chromatographic logD [1]: 2.1
- Vd [5]: 1.6 L/kg
- AUC(0-inf) [6]: 360 ng·h/mL
Structure (SMILES): O=C(c1cn[nH]c1)N1CCC(C(=O)N2N=CCC2c2ccccc2)CC1 (centres undefined)

- chromatographic logD [1]: 4.4
Structure (SMILES): O=C(c1ccccc1)N1CCC(C(=O)N2N=CCC2c2ccccc2)CC1 (centres undefined)

- chromatographic logD [1]: 5.6
Structure (SMILES): CC(C)(C)C(=O)N1CCSC1c1ccccc1 (centres undefined)

- chromatographic logD [1]: 4.9
Structure (SMILES): O=C(C1CCN(C(=O)C(F)(F)F)CC1)N1N=CCC1c1ccccc1 (centres undefined)
